According to paper PMC13435124 (The FASEB Journal, 2026):
Entries after “also recorded” stand apart in the source; their conditions may differ.

Legend:
[1] = test system: WT and APP/PS1 male mice; test: Hippocampal gene expression, real-time RT-PCR; format: in vivo, mouse
How it was run: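 Hippocampi of 11-month-old WT and APP/PS1 males after 1 month of intranasal PBS or test compound at 100 mg/kg. hAPP, Bace1, Il-1β, Iba1, Trem2, Hmox1, Ppargc1α and Bdnf mRNA measured by real-time RT-PCR.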

[2] = test system: Nrf2 activation in KeratinoSens cells; test: KeratinoSens reporter gene assay; format: cell-based; settings: 6 h; Iso 250 μM, DMF 50 μM
How it was run: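 KeratinoSens ARE-luciferase cells (passage ≤22) plated at 1.0 × 10^4 per well in triplicate; after 24 h switched to DMEM with 1% FBS, no geneticin. Wortmannin 500 nM added 1 h before test compound at 250 μM; DMF 50 μM as positive control; DMSO ≤0.1%. After 6 h, Alamar Blue (4 h, 37°C), then luciferase read as fold over DMSO. Three independent experiments in triplicate.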

[3] = test system: WT and APP/PS1 male mice; test: Body weight and metabolic parameters of 11-month-old males; format: in vivo, mouse; settings: 1 month
[4] = test system: APP/PS1 male mice; test: Aβ40 and Aβ42 levels in cortex, hippocampus and plasma; format: in vivo, mouse; settings: 11-month-old APP/PS1 males, 100 mg/kg, 1 month
How it was run: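 APP/PS1 and WT littermate males aged 10 months, randomised to groups of n = 5. PBS vehicle or test compound at 100 mg/kg given intranasally for 1 month. At 11 months, Aβ40 and Aβ42 measured in cortex, hippocampus and plasma; plasma Aβ42/Aβ40 ratio derived. Mean ± SEM of five animals.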

[5] = test system: N2a-APPswe cells; test: Nrf2 silencing; format: cell-based, mouse
[6] = test system: AKT/GSK3β signaling in N2a-APPswe cells; test: AKT and GSK3β phosphorylation, western blot; format: cell-based, mouse; settings: 250 μM, 30 min
How it was run: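 Murine N2a-APPswe cells exposed to test compound at 250 μM for 5, 15 or 30 min; basal pAKT in untreated N2a-wt and N2a-APPswe read at 30 min. Protein by BCA; lysates denatured 5 min at 95°C. Membranes blocked 1 h RT in 5% BSA for phospho-proteins, primaries 1:1000 overnight at 4°C, HRP secondaries 1 h RT.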

[7] = test system: WT female mice; test: Safety: histopathology and serum biochemistry after 1 month intranasal dosing; format: in vivo, mouse; settings: intranasal 100 mg/kg
How it was run: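 11-month-old WT females given intranasal PBS or test compound at 100 mg/kg for 1 month. Histopathology of heart, hippocampus, lung, liver and kidney. Serum GOT, GGT, ALP, albumin, creatinine and urea reported as mg/dL or IU/L.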

[8] = test system: APP/PS1 female mice; test: Demographic and metabolic parameters of 6-month-old females; format: in vivo, mouse; settings: 6-month-old APP/PS1 females, 50 mg/kg, 1 month
How it was run: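 WT and APP/PS1 females given PBS vehicle or test compound at 50 mg/kg (APP/PS1 only) intranasally for 1 month. Recorded body weight, adipose tissue weight, fasting glucose and triglycerides. Mean ± SEM of five to six animals.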

[9] = test system: Aβ40 and Aβ42 peptide levels in N2a-APPswe cells; test: Aβ40 and Aβ42 peptide levels in N2a cell supernatants; format: cell-based, mouse; settings: 250 μM, 24 h
How it was run: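 N2a-wt and N2a-APPswe cells left untreated or exposed to test compound at 250 μM for 24 h. Aβ40 and Aβ42 peptides quantified by ELISA.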

[10] = test system: BV-2 cells; test: Nrf2 silencing; format: cell-based, mouse; settings: BV-2, Iso + LPS
[11] = test system: APP/PS1 male mice; test: Y-maze test; format: in vivo, mouse; settings: 100 mg/kg, 1 month
How it was run: (§1)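 Behavioural testing in 10-month-old APP/PS1 and WT littermate males, randomised n = 5 per group. Intranasal PBS or test compound at 100 mg/kg for 1 month. Distance travelled also recorded.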

[12] = test system: BV-2 cells exposed to LPS; test: iNOS and pro-IL-1β protein in LPS-stimulated microglia, western blot; format: cell-based, mouse; settings: BV-2, 250 μM, LPS 50 ng/mL, 24 h
How it was run: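 BV-2 cells given test compound at 250 μM, LPS 50 ng/mL added 30 min later, for 24 h. iNOS and pro-IL-1β protein measured by western blot. Mean ± SEM of four independent experiments, relative to untreated control.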

[13] = test system: APP/PS1 male mice; test: Novel object recognition test; format: in vivo, mouse; settings: APP/PS1 males, 100 mg/kg, 1 month
How it was run: as §1

[14] = APP/PS1 + Iso vs APP/PS1, 100 mg/kg, 1 month
[15] = APP/PS1 males, 100 mg/kg, 1 month
[16] = WT and APP/PS1 males, 100 mg/kg, 1 month, not significant
[17] = APP/PS1 males, not statistically significant

Structure (SMILES): CC=Cc1ccc(O)c(OC)c1 [Iso, 2‐methoxy‐4‐(prop‐1‐en‐1‐yl) phenol]
- decrease in Bdnf gene of APP/PS1 mice [1, 14]: reversed
- reduction in Ppargc1α mRNA levels of APP/PS1 mice [1, 14]: reversed
- Iba1 expression in hippocampus [1, 15]: increased
- h-APP gene expression in hippocampus [1, 15]: not affected
- increase in Trem2 gene expression (trend) [1, 15]: 1.6 fold
- reduction of Bace1 mRNA levels ([1]; Iso-treated 11-month-old animals, 100 mg/kg, not significant): ~ 4 fold
- Bace1 mRNA levels in hippocampus [1, 16]: clear tendency toward a reduction
- Il1β mRNA levels in hippocampus [1, 16]: clear tendency toward a reduction; also recorded: markedly reduced
- Trem2 mRNA levels in hippocampus ([1]; WT males, 100 mg/kg, 1 month): decreased
- Hmox1 expression in hippocampus ([1]; both WT and APP/PS1 males, 100 mg/kg, 1 month): increased
- Nrf2 activation (luciferase induction) [2]: induced Nrf2 activation
- triglycerides ([3]; 11-month-old APP/PS1 males, 100 mg/kg): reduction
- adipose tissue weight ([3]; 11-month-old WT and APP/PS1 males, 100 mg/kg): trend toward a decrease
- decrease in body weight ([3]; 11-month-old males, intranasal 100 mg/kg): < 15%
- cortex Aβ40 levels [4]: no alterations observed
- cortex Aβ42 levels [4]: no alterations observed
- hippocampus Aβ40 levels [4]: no alterations observed
- hippocampus Aβ42 levels [4]: no alterations observed
- plasma Aβ40 levels [4]: decreased
- plasma Aβ42 levels [4]: decreased
- plasma Aβ42/Aβ40 ratio ([4]; not significant): partial increase
- Aβ40 peptide levels ([5]; not transfected N2a-APPswe, silencing experiment set, 24 h): significantly decreased
- Aβ40 levels in Nrf2-silenced cells ([5]; siNrf2 + Iso, N2a-APPswe, 36 h after transfection): further decreased
- AKT phosphorylated levels [6]: AKT activation
- GSK3β phosphorylated (Ser9) levels [6]: GSK3β inactivation
- LDL cholesterol ([7]; 11-month-old WT females): reduction
- hippocampus histopathology ([7]; WT females): Increased cell activation
- kidney histopathology ([7]; WT females): cellular eosinophilia and tubular epithelial hypertrophy
- liver histopathology (hepatic steatosis seen in VEH) ([7]; WT females): also maintained
- serum albumin ([7]; WT females): no alterations were detected
- serum alkaline phosphatase (ALP) ([7]; WT females): no alterations were detected
- serum creatinine ([7]; WT females): no alterations were detected
- serum gamma-glutamyl transferase (GGT) ([7]; WT females): no alterations were detected
- serum glutamic oxaloacetic transaminase (GOT) ([7]; WT females): no alterations were detected
- serum urea ([7]; WT females): no alterations were detected
- heart histopathology ([7]; WT females, vs VEH): No histopathological changes were observed
- adipose tissue weight [8]: did not reduce
- Aβ42 peptide levels [9]: no effect was observed
- Aβ40 levels ([9]; vs untreated cells): significantly decreased
- Iso-induced NO decrease in siGAPDH- or siNeg-transfected cells [10]: not affected
- Iso-induced NO decrease in siNrf2-transfected cells [10]: reversed
- Y-maze entries in the novel arm [11, 17]: reversed this trend
- Y-maze time spent in the novel arm [11, 17]: reversed this trend
- Y-maze distance traveled ([11]; males): not affected
- LPS-induced iNOS protein levels [12]: reduced
- LPS-induced pro-IL-1β protein levels [12]: reduced
- percentage of investigations in the novel object (decreased in APP/PS1 VEH) [13]: reverted
- recognition index (lowered in APP/PS1 VEH) [13]: reversed
